Screens from PubChem BioAssay.
In the library only some 3.1% were active in any assay of this set; here they are far more common.
Calb FLC: affects C. albicans growth with fluconazole; growth inhibition, % (test concentration not listed); C. albicans CaCi-2 (fluconazole-resistant clinical isolate) + fluconazole, Alamar Blue growth, 48 h; AID 1979; 300,000 tested, 0.57% active;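 active means growth inhibition above about 58% in most replicates, limit read from the data, passing the limit was not always enough; inconclusive means exactly half the replicates above a set limit; inactive means most replicates below a set limit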;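 further: all wells also contain fluconazole at 8 µg/ml as a sub-toxic cotreatment; 0% = median of DMSO wells and 100% = median of geldanamycin control wells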
HIF activator: HIF pathway transcriptional activation; 300,000 tested, 0.32% active; activation, % at 7.5 µM (by protocol); U2OS HRE-luciferase reporter, luminescence; normalized: DMSO 0%, desferrioxamine 100%;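 active means mean activation of at least 10% of the iron chelator positive control signal, with at least half of replicates also reaching 10%; inconclusive means mean and replicate majority disagree about reaching 10%; inactive means mean and most replicates under 10%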
Beta apoptosis: blocks beta cell apoptosis | protection from apoptosis, % (concentration not given with the values) | AID 435005 | INS-1E cytokine-induced death, ATP luminescence, 48 h; percent of positive-control rescue, neutral wells zero | 300,000 tested, 0.8% active;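 active means Every replicate reaches about 75%, or at least half do and their mean reaches it too, limit read from the data; inconclusive means At least half of replicates reach the limit but their mean does not; inactive means Under half of replicates reach the limit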;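 further: 0% = cytokine-treated negative control wells and 100% = positive control rescue; higher means more ATP so stronger rescue from cytokine killing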
PolyA inh: yeast polyadenylation inhibition | S. cerevisiae SKY197-pL101 polyadenylation reporter, beta-gal luminescence; efflux-impaired pdr1/pdr3 knockout yeast; score 100 = 6 SD above DMSO | activity score, % at 12 µM | 300,000 tested, 0.02% active;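 active means lowest replicate activity score at least 50, where 100 means six control SD above control mean; inconclusive means lowest score under 50 but half or more replicates reach 50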;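 further: yeast exposed to compound for 9 h at 30 °C; higher score means more reporter readthrough which indicates perturbed polyadenylation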
T cruzi inh: blocks replication of Trypanosoma cruzi. T. cruzi beta-gal in NIH3T3, luminescence, 90 h. inhibition, % (concentration not given with the values). 300,000 tested, 1.4% active;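 active means mean inhibition across valid replicates above about 55%, limit read from the data; inconclusive means mean below that limit but half or more replicates reach it; inactive means mean below it, under half of replicates reach it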;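 further: signal also drops with host cell toxicity which is not excluded here; 0% = plate median of DMSO wells and 100% = zero luminescence signal; higher percent means less beta-gal luminescence so fewer parasites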
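Assay system: NIH/3T3 host cells with β-galactosidase reporter T. cruzi; input: 5,000 host fibroblasts per well; compound: single 50 nL compound addition per well in DMSO; timing: ≥90 h infection period, 3 h prior cell attachment; measured by: GalScreen β-gal luminescence, detergent lysis, 60 min; evaluation: percent inhibition of parasite-derived β-gal signal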
CSC inhib: cancer stem cell inhibition. 300,000 tested, 1.1% active. AID 2717. cancer stem cell-like cells viability, luminescence. inhibition, % at 7.5 µM; in the data active means inhibition above about 75%; inconclusive means no clear call, values can overlap the other calls; tested in HMLE shEcad cells
Active calls of the source: *; ? = inconclusive; nt = no result given.

SMILES | Calb FLC | HIF activator | Beta apoptosis | PolyA inh | T cruzi inh | CSC inhib
CC(C)Cc1cc(C(=O)Nc2ccc3c(c2)OCO3)no1 | 6.3 | 3.6 | 2.4 | -5.4 | -3.8 | 121.5*
COc1ccc(C(=O)N/N=C/c2c[nH]c3ccccc23)cc1 | -9.9 | 4.1 | -2.5 | -0.3 | 2.0 | 8.7
CCOc1ccc(S(=O)(=O)N(C)c2ccc(OCC(=O)Nc3nc4ccccc4s3)cc2)cc1 | -2.7 | -0.2 | 91.6* | -1.6 | -34.2 | 8.6
O=C(COC(=O)/C=C/c1ccc([N+](=O)[O-])cc1)NCC1CCCCC1 | nt | nt | -1.5 | nt | nt | 5.4
CN1CCC2(CC1)N=C(c1ccc(F)cc1)C(=S)N2C(=O)c1ccc(C(C)(C)C)cc1 | 0.1 | 191.2* | -3.1 | -3.2 | 29.6 | 37.1
Cc1cc(-c2ccccc2)nc(N/N=C/c2ccc(O)cc2O)n1 | 63.0 | 0.5 | 39.2 | -44.2 | -4.3 | 96.0*
C[C@@H]1NC(=O)[C@H](CCC(=O)O)NC(=O)c2cc([N+](=O)[O-])cc(F)c2NCCC[C@@H](C(N)=O)NC1=O | -12.2 | -1.6 | 1.3 | -13.6 | -5.2 | -6.9
COc1cc(Cl)c(NC2=CC(=O)C(=O)c3ccccc32)c(OC)c1 | nt | nt | 104.9* | nt | nt | 109.9*
O=C(O)CN1C(=O)/C(=C\c2cc(Br)ccc2OCc2ccc(Cl)cc2)SC1=S | 0.0 | -4.7 | -5.0 | 13.8 | -19.0 | 98.3*
COCC(=O)n1nc(NCc2ccc(OC)cc2)nc1NCc1ccc(OC)cc1 | -9.1 | 0.2 | 2.8 | -16.9 | 3.4 | -20.8
c1ccc2c(c1)Nc1cc3ccccc3cc1S2 | 3.0 | 0.4 | -5.3 | 7.5 | 11.1 | -15.0
C=C1CCc2c([nH]c3ccc(OCC(C)C)cc23)C1=O | 3.9 | -0.4 | 139.4* | -50.4 | 47.6 | 86.7*
Cn1c(-c2cccc([N+](=O)[O-])c2)cnc1NCc1cccc(F)c1 | 1.0 | -0.9 | -3.7 | -4.7 | -5.0 | 5.0
Cc1cccc(NC(=O)CSc2nnc(CNC(=O)c3cccs3)o2)c1C | -3.7 | 0.2 | -12.7 | -4.3 | -3.8 | -15.7
CC(C)c1ccc(NC(=O)c2snc3ccc(Cl)cc23)cc1 | 2.1 | 2.5 | -4.9 | 16.4 | 22.5 | 79.5*
N/C(=N\OC(=O)C(c1ccccc1)c1ccccc1)c1cccnc1 | -2.8 | 72.4* | 0.8 | -1.5 | 37.4 | -11.5
C/C(CC(=O)Nc1cc(C)ccn1)=N\NC(=O)c1cccc(C)c1 | -8.8 | 1.9 | -20.8 | 16.0 | 4.7 | -4.6
COC(=O)c1ccc(/C=C/c2c(-c3ccsc3)sc3ccccc23)cc1 | -8.2 | 1.2 | -2.7 | -12.1 | -6.6 | 94.2*
Cc1ccc(-c2cn(-c3ccc(SC(F)F)cc3)c3[n+]2CCC3)cc1 | -14.2 | -0.3 | 82.3* | 10.8 | 28.6 | nt
COCCN(C(=O)CSc1n[nH]c(-c2ccccc2)n1)c1c(N)n(CC(C)C)c(=O)[nH]c1=O | 0.0 | 0.1 | -2.4 | 1.7 | -1.8 | nt
CCc1ccc(OCCOCCN2CCN(C)CC2)cc1 | -7.8 | 0.7 | -2.3 | 13.8 | 43.6 | 58.0
Nc1ccccc1Nc1cc(-c2ccccc2)nn1-c1ccccc1 | -2.8 | -0.4 | -2.1 | -19.2 | 54.7* | 10.6
O=C1/C(=C\c2cccc(O)c2O)SC(=S)N1Cc1ccccc1 | 3.0 | 1.3 | -1.7 | -2.2 | 31.4 | 85.9*
CN(C)c1ccc(C2CC(=O)C=C(Nc3ccccc3N)C2)cc1 (stereo not drawn) | 0.6 | 1.1 | -6.8 | 5.9 | -1.2 | -9.6
CCN1CCN(c2cc(C)c3cc(NC(=S)N4CCOCC4)ccc3n2)CC1 | 3.9 | 1.2 | -5.8 | -14.3 | 6.1 | 3.2
SMILES | Calb FLC | HIF activator | Beta apoptosis | PolyA inh | T cruzi inh | CSC inhib
O=C(C[n+]1cccc(/C=N/O)c1)N1CCCc2ccccc21 | 1.8 | -0.2 | -1.0 | 17.5 | -5.2 | 9.9
O=C(CC12CC3CC(CC(C3)C1)C2)N/N=C/c1ccc([N+](=O)[O-])o1 | 0.4 | -0.6 | 3.8 | 1.4 | 55.2* | 33.6
Cc1ccc2c(c1)Sc1c(ccc3ccccc13)N2 | -4.6 | 2.2 | 103.9* | 4.7 | 12.1 | 39.3
CCCCOc1ccc(/C=C/C2=CC(C)(C)NC(=S)N2)cc1OCC | 8.8 | -0.3 | 5.6 | 5.3 | 70.2* | nt
Cc1ccc(-n2[nH]c(C)c(C=Nc3ccc4[nH]c(=O)[nH]c4c3)c2=O)cc1 | 26.5 | -1.0 | 28.0 | 0.1 | 2.5 | nt
O=C(NCCCn1ccnc1)c1cc(-c2cccs2)on1 | -6.3 | 38.2* | 54.0 | 10.4 | 30.9 | 23.8
CC(C)(C)[C@H]1CCC(=O)N([C@H](CSc2ccccc2)Cc2ccccc2)CC1 | 1.8 | 1.5 | 6.4 | 0.0 | 42.7 | 139.2*
CN1/C(=C\C(=O)c2cncc(Br)c2)C(C)(C)c2ccccc21 | 15.9 | 0.5 | 101.0* | -21.2 | 43.7 | -0.4
CC1(C)[C@@H](O)CC[C@]2(C)[C@H]3C(=O)C=C4[C@@H]5C[C@@](C)(C(=O)O)CC[C@]5(C)CC[C@@]4(C)[C@]3(C)CC[C@@H]12 | 5.5 | 0.0 | -5.3 | -1.2 | -6.3 | -5.1
CC(=O)Nc1c([N+](=O)[O-])cc(C)c(Cl)c1[N+](=O)[O-] | -26.4 | 12.8* | -6.9 | 4.6 | -8.7 | -3.9
CCOc1ccc(CCNC(=O)c2cc(-c3ccccc3)c(N3CCOCC3)s2)cc1 | 4.9 | 0.2 | 9.8 | 1.8 | 57.8* | -3.1
COc1ccc2sc(N(CCN(C)C)C(=O)c3ccc4ccccc4c3)nc2c1 | -7.3 | 1.1 | 0.5 | 14.2 | 35.5 | -5.2
Oc1c(Cl)cc(Cl)cc1/C=C/c1ccc2cccc(O)c2n1 | -0.1 | 0.0 | 16.6 | -19.0 | -41.4 | 15.0
CC1=NN(c2nc(-c3ccc(C)cc3)cs2)C(=O)C1N=Nc1ccccc1O (stereo not drawn) | 3.0 | 1.1 | 28.6 | -14.3 | 54.8* | 54.6
O=C(NCCN1CCCC1)c1ccc2c(c1)N(Cc1cccc(Cl)c1)C(=O)c1ccccc1S2(=O)=O | 3.8 | -0.5 | 0.3 | -15.3 | 7.9 | 107.1*
Cc1nc(N2CCC(C)CC2)c2c(C)c(C(=O)Nc3cccc(C(F)(F)F)c3)sc2n1 | -7.4 | -0.1 | 2.9 | 0.2 | 38.1 | 27.8
CCOC(=O)C(C(=O)OCC)C(Nc1ccc(Br)cc1)c1ccccc1 (stereo not drawn) | 3.7 | 8.7 | -6.1 | -10.9 | -39.7 | 75.3*
COc1ccc(-n2cc(-c3ccccc3)c3c(N4CCOCC4)ncnc32)cc1 | -8.5 | -1.0 | 8.9 | -12.6 | 35.9 | 102.4*
COc1ccc(C2/C(=C(/O)c3ccc(C)cc3)C(=O)C(=O)N2C)c(OC)c1 (stereo not drawn) | -2.9 | 0.9 | -3.7 | -7.4 | -2.4 | -7.0
CCc1cccc(Nc2c([N+](=O)[O-])cc(C(=O)N3CC(=O)Nc4ccccc43)cc2[N+](=O)[O-])c1 | -1.2 | -0.2 | 12.1 | 1.9 | 77.4* | nt
CN1CCc2nc(SCc3ccc(C(C)(C)C)cc3)c(C#N)cc2C1 | -35.7 | -0.1 | 5.9 | 2.6 | 56.9* | 45.3
Cc1cc(C(=O)NNc2ccccc2F)no1 | -0.5 | 1.7 | 2.8 | -25.7 | 60.9* | 52.5
CC1CN(S(=O)(=O)c2ccc(C(=O)Nc3nnc(-c4ccccn4)o3)cc2)CC(C)O1 (stereo not drawn) | 5.2 | -0.1 | -6.3 | 20.9 | -3.5 | -6.3
